# High-throughput results: PubChem BioAssay, The Scripps Research Institute Molecular Screening Center
# PRMT1 inh: inhibitors of human PRMT1; inhibition, % at 2.79 µM; hit rate 1.3% among 370,000; recombinant PRMT1, activity-based probe fluorescence polarization;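 active = inhibition above about 21% made by adding two undisclosed values, limit read from the data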
# DAGLB inh: blocks human DAGLB lipase activity. Q8NCG7. HEK293T DAGLB membrane lysate, EnzChek fluorogenic substrate. inhibition, % at 5.17 µM. hit rate 0.059% among 340,000. AID 504411; in the data active = inhibition above about 34%;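 note: 0% = enzyme with vehicle and 100% = wells lacking enzyme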
# HTRA1 inhibitor: HTRA1 (human) protease inhibition. Q92743. recombinant HTRA1, FP-rhodamine activity-based probe, fluorescence polarization. inhibition, % at 5.96 µM. hit rate 0.5% among 340,000; in the data active = inhibition above about 36%;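 note: 0% = enzyme with DMSO and 100% = wells lacking enzyme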
# LEDGF integ inh: blocks HIV-1 LEDGF/p75-dependent DNA integration; TR-FRET IN-LEDGF/p75 DNA integration, Eu/Cy5; inhibition, % at 3.7 µM; hit rate 0.64% among 370,000; AID 743269;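 active = inhibition above the screen-wide mean plus 3 SD, cut at about 13% in these data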;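 note: signal is the Cy5 over europium emission ratio at 671 and 618 nm; 0% = plate median of compound wells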
# ABHD4 inh: inhibitors of mouse ABHD4. purified mABHD4, FP-Rh probe fluorescence polarization. hit rate 0.54% among 370,000. Q8VD66. inhibition, % at 8.92 µM;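 active = inhibition exceeding the mean over every tested compound plus 3 SD, cut at about 30% in these data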;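 note: 0% = plate median of compound wells and 100% = S159A mutant with DMSO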
# Target sequence (Q8VD66 whole entry, looked up): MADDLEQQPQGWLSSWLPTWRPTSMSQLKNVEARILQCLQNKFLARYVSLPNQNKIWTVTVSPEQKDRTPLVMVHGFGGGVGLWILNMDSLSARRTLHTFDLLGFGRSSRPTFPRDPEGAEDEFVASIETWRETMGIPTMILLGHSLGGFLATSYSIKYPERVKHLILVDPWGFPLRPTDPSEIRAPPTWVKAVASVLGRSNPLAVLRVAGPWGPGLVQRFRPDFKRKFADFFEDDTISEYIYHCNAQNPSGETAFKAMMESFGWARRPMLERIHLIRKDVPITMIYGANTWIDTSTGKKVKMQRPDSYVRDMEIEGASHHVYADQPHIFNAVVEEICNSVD
#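 Test system: mABHD4 protein; Read-out basis: % inhibition; Incubation: 45 min + 60 min at 25 °C; Repeats: single replicate; Technique: fluorescence polarization with parallel and perpendicular emission, 525/598 nm; Compound: 8.92 µM, single dose; Benchmarks: full inhibition S159A mutant plus DMSO, zero as sample-well median.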
# rCAG RNA binder: r(CAG) repeat RNA binding | TO-PRO-1 dye displacement fluorescence | inhibition, % at 3 µM | hit rate 1.3% among 370,000;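 active = inhibition above the plate cutoff, the mean of all test compounds on that plate plus 3 SD, cut at about 35% in these data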;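 note: 0% = DMSO alone and 100% = 100 µM mitoxantrone as full dye displacement; higher means more dye released from RNA so lower well fluorescence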
# IN multimer act: counter-screen for LEDGF/p75 integration inhibitors: HIV-1 integrase multimerization activators. hit rate 17% among 2,000. activation, % at 7.7 µM. shares compounds with LEDGF integ inh. AID 1053131. TR-FRET HIV-1 integrase multimerization, biochemical; in the data active = activation above about 8.9%
# TR-FRET interf: optically interferes with TR-FRET readout in LEDGF counter-screen | shares compounds with LEDGF integ inh | 2,000 tested, under 10 active | inhibition, % at 7.7 µM | TR-FRET optical interference counterscreen, HIV-1 IN multimerization | AID 1053135;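 active = inhibition above the mean over all tested compounds plus 3 SD, which no compound reached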;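 note: 0% = integrase with antibodies and DMSO and 100% = antibodies without integrase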
# IN-LEDGF confirm: confirmation of HIV-1 LEDGF/p75-dependent integration inhibitors; shares compounds with LEDGF integ inh; TR-FRET LEDGF/p75-dependent HIV-1 integration, biochemical; inhibition, % at 3.7 µM; hit rate 36% among 2,000; in the data active = inhibition above about 14%
# An asterisk follows results filed as active; · = no result shown. A selection: hits, their analogues and other compounds. The true share with any hit is near 3.2%.
SMILES,PRMT1 inh,DAGLB inh,HTRA1 inhibitor,LEDGF integ inh,ABHD4 inh,rCAG RNA binder,IN multimer act,TR-FRET interf,IN-LEDGF confirm
COc1ccc(N(CC(=O)Nc2cccc(SC)c2)S(C)(=O)=O)cc1Cl,-1,-9,-23,1,-14,5,·,·,·
COc1ccccc1COC(=O)N/C=C/c1ccco1,8,-2,-12,14*,5,16,-1,4,17*
O=C(NCCOc1ccccc1)C(=O)c1c[nH]c2ccccc12,3,-8,-16,30*,-10,0,3,-12,-5
O=C(/C=C/c1ccco1)Oc1cccc2cccnc12,10,2,28,14*,-6,1,0,0,-12
Cc1cc2ccccc2n1CCNC(=O)c1ccccc1,3,0,7,-1,9,8,·,·,·
CCCCCCCCCCCCN1CCSCCS1(=O)=O,0,·,·,22*,2,2,0,0,4
O=C(CN1CCN(S(=O)(=O)c2ccc(Cl)c(Cl)c2)CC1)N1CCCCC1,5,0,6,17*,8,0,0,0,0
O=C(COC(=O)CCc1c[nH]c2ccccc12)NCc1ccc(Cl)cc1,0,-1,-3,-1,2,-3,·,·,·
COc1ccc(-c2ccc(NCCC3=CCCCC3)nn2)cc1OC,-2,-4,1,5,-1,-6,·,·,·
CCC(=O)N(Cc1ccco1)c1nc(-c2ccc(OC)cc2)cs1,1,-5,-2,2,1,4,·,·,·
COc1ccc(CNC(=O)c2ccc3c(c2)N(C)CCS3)cc1,5,-1,2,-7,1,3,·,·,·
O=C(COC(=O)c1ccc(Cl)nc1)Nc1ncc(Cl)cc1Cl,4,-1,2,-5,5,5,·,·,·
CC(C)C(=O)N1CCC2(CC1)Oc1ccc(Cl)cc1C(=O)C21CC(c2ccccc2)=NO1 (configuration not stated),1,-5,-29,-1,-12,0,·,·,·
COC(=O)CN1C(=O)[C@H]2[C@@H](/C=C/c3ccccc3)N3C(=O)CN(Cc4ccccc4)C(=O)[C@@]3(C)[C@H]2C1=O,0,0,-4,81*,5,-4,0,-2,-17
CCOC(=O)C1=C(O)/C(=C/c2ccc(OCC(=O)O)c(OCC)c2)SC1=Nc1ccccc1,2,2,-2,-3,-8,15,·,·,·
CC(=O)Nc1ccc(OCc2cn(CC(=O)c3ccc(O)cc3)nn2)cc1,4,-5,2,15*,12,3,7,-34,8
CC1(C)CC(=O)C2=C(C1)OC(N)=C(C#N)C2c1ccccc1 (configuration not stated),-2,1,-3,-1,-2,1,·,·,·
O=C(O)c1ccc(NCc2cccnc2)c([N+](=O)[O-])c1,4,-4,1,-2,4,0,·,·,·
Cc1nc2sc(C(c3cccs3)N3CCN(C(=O)c4ccco4)CC3)c(O)n2n1 (configuration not stated),-3,2,-3,0,-3,4,·,·,·
CN(CC(=O)Nc1cc(Cl)ccc1C#N)C1CCS(=O)(=O)C1 (configuration not stated),1,1,-10,0,1,3,·,·,·
COC(=O)[C@]12CCCCC=C1N(Cc1ccco1)C(=O)[C@H](CC(=O)NCC13CC4CC(CC(C4)C1)C3)C2,1,·,·,28*,6,9,0,1,-7
COc1cccc(SCc2noc(C(=O)NCc3ccccc3)c2C(=O)NCc2ccccc2)c1,-1,-6,-9,48*,0,-1,-1,7,-5
CCCCCC1NC(=O)NC1CCCCCC(=O)O (configuration not stated),-1,-2,1,-1,3,1,·,·,·
O=C(CSc1nnc(CNC(=O)c2cccc(C(F)(F)F)c2)o1)NCC1CCCO1 (configuration not stated),-1,0,10,2,1,-4,·,·,·
NC(=O)/C(=C\c1ccco1)NC(=O)c1ccco1,20,1,5,14*,8,5,2,-10,3
SMILES,PRMT1 inh,DAGLB inh,HTRA1 inhibitor,LEDGF integ inh,ABHD4 inh,rCAG RNA binder,IN multimer act,TR-FRET interf,IN-LEDGF confirm
O=C(NCc1ccc(Cl)cc1)c1ccc(Br)o1,2,-3,-10,56*,0,2,0,-2,-7
CCOC(=O)C1=CCC(c2cc3ccc(OC)cc3n2C(=O)OC(C)(C)C)NC1 (configuration not stated),-2,·,·,3,-3,3,·,·,·
CC1=NN(c2ccccc2)C(=O)/C1=C\c1cn(-c2ccccc2)nc1C,-1,1,-2,-3,11,-1,·,·,·
Cc1cc(NC(=O)c2ccco2)ncc1NC(=O)CCc1ccccc1,0,3,-6,-1,4,-3,·,·,·
Nn1c(SCC(=O)Nc2nc3ccccc3s2)nncc1=O,0,-6,3,-1,9,4,·,·,·
c1ccc(-n2c(-c3ccncc3)nnc2-c2ccco2)cc1,-2,-3,2,67*,2,1,-2,11,-4
O=C(O)c1ccc(NC2OC[C@@H](O)[C@H](O)[C@H]2O)cc1 (some centres not stated),5,-2,1,18*,14,4,0,-1,-2
CC1CCN(C(=O)c2[nH]cnc2C(=O)NC2CCN(C(=O)OC(C)(C)C)CC2)CC1,3,-3,-3,17*,6,-14,-1,5,-1
O=CNc1cc(-c2ccoc2)cn2c(-c3ccc(F)cc3)cnc12,19,·,·,14*,24,25,0,-2,12
COCc1ccc(O)c2ncccc12,2,1,9,-9,5,2,·,·,·
Cc1sc(NC(=O)c2ccc(OCC(C)C)cc2)c(C(N)=O)c1-c1ccc(Cl)cc1Cl,2,-3,1,-2,1,5,·,·,·
Cn1cc(/C=N/Nc2ccccc2)c2ccccc21,4,2,2,-3,8,4,·,·,·
CCC(C)(C)n1nnnc1C(C(C)C)N(Cc1cccnc1)Cc1ccco1 (configuration not stated),-2,-1,-3,0,5,-8,·,·,·
O=C(CCCc1ccccc1)NCc1ccc2c(c1)OCO2,4,-6,2,-2,1,-2,·,·,·
Nc1cc2sc(-c3ccc(C(=O)O)cc3)nc2cc1Cl,3,3,4,-1,20,5,·,·,·
Nc1nc(SCC(=O)N2N=C3/C(=C/c4ccco4)CCCC3C2c2ccco2)n[nH]1 (configuration not stated),3,3,-3,18*,3,18,1,-4,6
